In ChEMBL document CHEMBL1806473, “Structure-based optimization of click-based histone deacetylase inhibitors” (Eur J Med Chem, 2011):

Key:
KM12 = assay: Cytotoxicity against human KM12 cells; type: cell-based
SK-MEL-28 [1] = assay: Cytotoxicity against human SK-MEL-28 cells; type: cell-based
NCI/ADR-RES [2] = assay: Cytotoxicity against human NCI/ADR-RES cells; type: cell-based
In short: (§1)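 Tested in the NCI in vitro disease-oriented human tumour cell line screen, with screening performed by NCI. Growth was read by SRB signal over the drug incubation period at five concentrations: 100, 10, 1.0, 0.1 and 0.01 μM. GI50 is the concentration that reduces growth of treated cells to half that of control cells.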

HOP-92 = assay: Cytotoxicity against human HOP92 cells; type: cell-based
MCF7 [3] = assay: Cytotoxicity against human MCF7 cells; type: cell-based
LOX IMVI [4] = assay: Cytotoxicity against human LOXIMVI cells; type: cell-based
SN12C = assay: Antiproliferative activity against human SN12C cells by SRB assay; type: functional
In short: (§2)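 Tested in the NCI in vitro human tumor cell line screen, run by the National Cancer Institute. Each compound was given at five concentrations (100, 10, 1.0, 0.1 and 0.01 μM). GI50 is the drug concentration that reduces growth of treated cells to half that of control cells during drug incubation, judged from the SRB signal.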

Malme-3M [5] = assay: Antiproliferative activity against human MALME-3M cells by SRB assay; type: functional; in short: as §2
SF-295 = assay: Antiproliferative activity against human SF295 cells by SRB assay; type: functional; in short: as §2
HL-60(TB) = assay: Antiproliferative activity against human HL-60(TB) cells by SRB assay; type: functional; in short: as §1
UACC-62 = assay: Cytotoxicity against human UACC62 cells; type: cell-based
In short: (§3)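 Screened by NCI in its in vitro disease-oriented human tumour cell line panel. Compounds tested at five concentrations (100, 10, 1.0, 0.1 and 0.01 μM). Growth read by sulforhodamine B (SRB) signal. GI50 is the concentration reducing growth of treated cells to half that of control cells during the drug incubation.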

M14 = assay: Cytotoxicity against human M14 cells; type: cell-based
PC-3 = assay: Cytotoxicity against human PC3 cells; type: cell-based
MDA-MB-468 [6] = assay: Antiproliferative activity against human MDA-MB-468 cells by SRB assay; type: functional; in short: as §2
SK-OV-3 = assay: Cytotoxicity against human SKOV3 cells; type: cell-based
A498 [7] = assay: Cytotoxicity against human A498 cells; type: cell-based
HCT-15 [8] = assay: Antiproliferative activity against human HCT15 cells by SRB assay; type: functional; in short: as §2
MCF7 [9] = assay: Antiproliferative activity against human MCF7 cells by SRB assay; type: functional; in short: as §2
[10] = Cytotoxicity against human Hs 578T cells; type: cell-based
OVCAR-3 = assay: Antiproliferative activity against human OVCAR3 cells by SRB assay; type: functional; in short: as §2
SK-MEL-5 [11] = assay: Antiproliferative activity against human SK-MEL-5 cells by SRB assay; type: functional; in short: as §2
U-251 = assay: Antiproliferative activity against human U251 cells by SRB assay; type: functional
In short: (§4)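 Cell growth was tested in the NIH in vitro disease-oriented human tumor cell line screen, which NCI ran for these compounds. Compounds were tested at five concentrations (100, 10, 1.0, 0.1 and 0.01 μM), and growth was read by SRB signal. GI50 is the drug concentration that reduces growth of treated cells to half that of control cells during drug incubation.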

HOP-62 [12] = assay: Antiproliferative activity against human HOP62 cells by SRB assay; type: functional; in short: as §2
HOP-62 [13] = assay: Cytotoxicity against human HOP62 cells; type: cell-based; in short: as §1
MDA-MB-468 [14] = assay: Cytotoxicity against human MDA-MB-468 cells; type: cell-based; in short: as §1
K562 = assay: Antiproliferative activity against human K562 cells by SRB assay; type: functional; in short: as §2
RPMI-8226 = assay: Antiproliferative activity against human RPMI8226 cells by SRB assay; type: functional; in short: as §2
ACHN [15] = assay: Cytotoxicity against human ACHN cells; type: cell-based
SK-MEL-5 [16] = assay: Cytotoxicity against human SK-MEL-5 cells; type: cell-based
NCI-H226 = assay: Cytotoxicity against human NCI-H226 cells; type: cell-based
MDA-MB-231 = assay: Antiproliferative activity against human MDA-MB-231 cells by SRB assay; type: functional; in short: as §2
SK-MEL-28 [17] = assay: Antiproliferative activity against human SK-MEL-28 cells by SRB assay; type: functional; in short: as §2
TK-10 = assay: Cytotoxicity against human TK10 cells; type: cell-based; in short: as §3
HCT-116 = assay: Cytotoxicity against human HCT116 cells; type: cell-based; in short: as §1
HT-29 = assay: Cytotoxicity against human HT-29 cells; type: cell-based; in short: as §1
LOX IMVI [18] = assay: Antiproliferative activity against human LOXIMVI cells by SRB assay; type: functional; in short: as §2
SW-620 = assay: Antiproliferative activity against human SW620 cells by SRB assay; type: functional; in short: as §4
786-0 = assay: Cytotoxicity against human 786-0 cells; type: cell-based
ACHN [19] = assay: Antiproliferative activity against human ACHN cells by SRB assay; type: functional; in short: as §2
SF-268 = assay: Cytotoxicity against human SF268 cells; type: cell-based; in short: as §1
UACC-257 = assay: Antiproliferative activity against human UACC257 cells by SRB assay; type: functional; in short: as §4
SNB-19 = assay: Cytotoxicity against human SNB19 cells; type: cell-based; in short: as §3
NCI/ADR-RES [20] = assay: Antiproliferative activity against human NCI/ADR-RES cells by SRB assay; type: functional; in short: as §2
UO-31 = assay: Antiproliferative activity against human UO31 cells by SRB assay; type: functional; in short: as §4
EKVX = assay: Antiproliferative activity against human EKVX cells by SRB assay; type: functional; in short: as §2
OVCAR-8 = assay: Cytotoxicity against human OVCAR8 cells; type: cell-based
A498 [21] = assay: Antiproliferative activity against human A498 cells by SRB assay; type: functional; in short: as §2
SR = assay: Cytotoxicity against human SR cells; type: cell-based; in short: as §3
Malme-3M [22] = assay: Cytotoxicity against human MALME-3M cells; type: cell-based; in short: as §1
MOLT-4 = assay: Antiproliferative activity against human MOLT4 cells by SRB assay; type: functional; in short: as §2
HCT-15 [23] = assay: Cytotoxicity against human HCT15 cells; type: cell-based; in short: as §1
IGROV-1 = assay: Cytotoxicity against human IGROV1 cells; type: cell-based
BT-549 = assay: Antiproliferative activity against human BT549 cells by SRB assay; type: functional; in short: as §2

SMILES: O=C(/C=C/c1ccc(CN(CCO)CCc2c[nH]c3ccccc23)cc1)NO [DACINOSTAT]
- LC50 (KM12): 29900 nM
- LC50 (SK-MEL-28 [1]): 31900 nM
- LC50 (NCI/ADR-RES [2]): > 100000 nM
- LC50 (HOP-92): 68200 nM
- LC50 (MCF7 [3]): > 100000 nM
- LC50 (LOX IMVI [4]): 6040 nM
- GI50 (SN12C): 1620 nM
- GI50 (Malme-3M [5]): 461 nM
- GI50 (SF-295): 743 nM
- GI50 (HL-60(TB)): 249 nM
- LC50 (UACC-62): 6390 nM
- LC50 (M14): 93800 nM
- LC50 (PC-3): 73500 nM
- GI50 (MDA-MB-468 [6]): 452 nM
- LC50 (SK-OV-3): 28500 nM
- LC50 (A498 [7]): 5880 nM
- GI50 (HCT-15 [8]): 2070 nM
- GI50 (MCF7 [9]): 730 nM
- LC50 [10]: > 100000 nM
- GI50 (OVCAR-3): 1110 nM
- GI50 (SK-MEL-5 [11]): 271 nM
- GI50 (U-251): 773 nM
- GI50 (HOP-62 [12]): 502 nM
- LC50 (HOP-62 [13]): > 100000 nM
- LC50 (MDA-MB-468 [14]): 94300 nM
- GI50 (K562): 550 nM
- GI50 (RPMI-8226): 523 nM
- LC50 (ACHN [15]): 94300 nM
- LC50 (SK-MEL-5 [16]): 4020 nM
- LC50 (NCI-H226): 20000 nM
- GI50 (MDA-MB-231): 1960 nM
- GI50 (SK-MEL-28 [17]): 993 nM
- LC50 (TK-10): > 100000 nM
- LC50 (HCT-116): 51200 nM
- LC50 (HT-29): > 100000 nM
- GI50 (LOX IMVI [18]): 1080 nM
- GI50 (SW-620): 478 nM
- LC50 (786-0): 52400 nM
- GI50 (ACHN [19]): 1100 nM
- LC50 (SF-268): 92100 nM
- GI50 (UACC-257): 393 nM
- LC50 (SNB-19): 31700 nM
- GI50 (NCI/ADR-RES [20]): 180 nM
- GI50 (UO-31): 1120 nM
- GI50 (EKVX): 1750 nM
- LC50 (OVCAR-8): 92500 nM
- GI50 (A498 [21]): 1110 nM
- LC50 (SR): > 100000 nM
- LC50 (Malme-3M [22]): 82000 nM
- GI50 (MOLT-4): 311 nM
- LC50 (HCT-15 [23]): 56400 nM
- LC50 (IGROV-1): 48900 nM
- GI50 (BT-549): 3920 nM
